Xi reactivation: activators of inactive X chromosome reactivation, primary screen, imaging, XiGFP fibroblasts, GFP high-content imaging, set 2; 360,000 tested, 0.055% active; AID 743238, 2013; activation, % at 7.58 µM; XiGFP mouse fibroblasts, % GFP-positive cells imaging, 3 d; cells co-treated with 5-aza-dC sensitizer; scaled so ellipticine positive control = 100%;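 active = mean normalized replicate activation at least 10% and every replicate at or above 10%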
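Assay system – SV40-immortalized XiGFP fibroblast cells, line 68-5-11 · Buffer or medium – DMEM supplemented with 5-aza-dC as sensitizing agent · Dosing – one concentration, pinned · Benchmarks – positive control ellipticine, 6 µM final · Times – 3 days compound exposure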
E-selectin induc: E-selectin induction in HUVECs, primary screen, imaging, HUVEC, immunofluorescence imaging, single point; P16581; normalized: neutral wells 0, TNF-alpha wells 100; activation, % at 7.58 µM; 260,000 tested, 0.37% active; AID 686992, 2013;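 active = mean E-selectin-positive cell signal at least 10% of the positive control, reached in at least 60% of replicates, without over 20% cell loss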
Target sequence (P16581 whole entry, looked up): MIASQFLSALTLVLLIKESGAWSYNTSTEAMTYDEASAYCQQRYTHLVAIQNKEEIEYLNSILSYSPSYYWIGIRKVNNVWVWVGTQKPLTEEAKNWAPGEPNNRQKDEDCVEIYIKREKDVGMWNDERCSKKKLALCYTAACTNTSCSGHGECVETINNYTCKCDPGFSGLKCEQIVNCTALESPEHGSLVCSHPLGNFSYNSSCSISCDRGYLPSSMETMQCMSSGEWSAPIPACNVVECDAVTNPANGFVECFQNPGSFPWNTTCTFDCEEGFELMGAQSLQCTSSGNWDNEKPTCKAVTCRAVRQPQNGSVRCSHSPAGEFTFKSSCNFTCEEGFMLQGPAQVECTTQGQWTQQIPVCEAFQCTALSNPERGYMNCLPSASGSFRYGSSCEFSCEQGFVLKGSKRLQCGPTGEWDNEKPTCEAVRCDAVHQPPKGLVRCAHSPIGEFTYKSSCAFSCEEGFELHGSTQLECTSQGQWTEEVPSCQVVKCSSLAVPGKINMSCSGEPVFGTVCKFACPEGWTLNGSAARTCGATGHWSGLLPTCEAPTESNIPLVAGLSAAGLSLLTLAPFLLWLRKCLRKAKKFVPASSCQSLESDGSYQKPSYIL
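Assay system: HUVEC primary endothelial cells. Input: 3,000 HUVEC seeded per well. Doses: one compound dose added by pin transfer. Read-out basis: % PE-positive cells. Benchmarks: TNF-alpha high, DMSO low. Detection: immunofluorescence imaging. Buffer or medium: EGM-2, gelatin.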
RAD52 anneal inh: RAD52 DNA annealing inhibitors, primary screen, biochemical, FRET, single point, set 2; DNA repair protein RAD52 homolog (Homo sapiens), P43351; recombinant RAD52 DNA annealing, FRET fluorescence; 360,000 tested, 0.46% active; AID 651710, 2012; inhibition, % at 18.7 µM;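 active = every replicate showing at least 50% inhibition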
PglD inh: C. jejuni PglD acetyltransferase inhibitors, primary screen, biochemical, DTNB colorimetric, single point; purified PglD enzyme, DTNB colorimetric CoA detection; inhibition, % at 12.5 µM; 360,000 tested, 0.098% active; in the data active = inhibition above about 16%, passing the limit was not always enough
RAD54 branch: inhibitors of human RAD54 branch migration, primary screen, biochemical, fluorescence, single point; DNA repair and recombination protein RAD54-like (Homo sapiens), Q92698; RAD54 Holliday junction branch migration, FAM/BHQ fluorescence; inhibition, % at 10.4 µM; 360,000 tested, 0.14% active; AID 602329, 2012;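 active = mean normalized replicate activity at least 40 and at least half of replicates scoring 40 or more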;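 note: inhibitors cause a drop in the FAM fluorescence signal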
rRNA inh HTS: reduced GFP signal of wild-type E. coli, primary screen, bacterial rRNA inhibitor project, GFP/RFP fluorescence, OD600, single point; GFP signal change (wild-type ribosome), % (no concentration beside the values); E. coli WT GFP vs humanized-ribosome RFP mutants, 24 h; stronger effect = lower value; DMSO median 0, no signal -100; 350,000 tested, 1.6% active;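 active = significant combined selectivity score with lowered wild-type GFP, culture density cut under 30%, mutant RFP and density less affected; inactive = any of these conditions unmet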
Each line names hits and unclear results; the compound was inactive in the other large screens. An excerpt weighted towards active compounds, which were near 2% of everything screened.

COc1cc(C2c3sc(=O)[nH]c3SC3C4CCC(C4)C23)ccc1O (stereo unspecified)	rRNA inh HTS -32 (no result: Xi reactivation, E-selectin induc)
COc1ccc(C#Cc2ccc([C@H]3[C@@H](CO)N4CCCCN(C)C[C@@H]34)cc2)cc1	none
CN(C)c1ccc(/C=C(/C#N)C(=O)NCc2ccccc2)o1	Xi reactivation 16.9 (no result: E-selectin induc, RAD52 anneal inh, PglD inh, RAD54 branch, rRNA inh HTS)
COc1ccc(CC(=O)NCc2ccccc2)cc1OC	none (no result: E-selectin induc)
CC(C)N1CCc2c(sc(NC(=O)CCc3ccccc3)c2C(N)=O)C1	none (no result: E-selectin induc, PglD inh, RAD54 branch)
COc1ccc(NC(=O)N(C)C[C@H]2Oc3c(NC(=O)Nc4cccc5ccccc45)cccc3C(=O)N([C@H](C)CO)C[C@H]2C)cc1	none
C[C@@H]1CN([C@H](C)CO)S(=O)(=O)c2ccc(C3=CCCC3)cc2O[C@@H]1CN(C)C(=O)C1CC1	none (no result: RAD52 anneal inh, PglD inh, RAD54 branch)
CN1/C(=C/C=C(C#N)C#N)C(C)(C)c2ccccc21	Xi reactivation 25
Cc1cccc(NC(=O)c2nc[nH]c2C(=O)N(C)CCO)c1	rRNA inh HTS -40 (no result: E-selectin induc, PglD inh, RAD54 branch)
C#CCOCCOCCOCCNc1nc(N2CCN(C(=O)C([C@@H](C)O)n3cc([C@@H](N)CCCCN)nn3)CC2)nc(N2CCN(C(=O)C([C@@H](C)O)n3cc([C@@H](N)CCCCN)nn3)CC2)n1 (stereo partly specified)	none
O=C(CN(C(=O)CNC(=O)c1cccs1)c1ccc(F)cc1)NC1CCCC1	none
CCCc1nc2oc3ccccc3c(=O)c2c(=O)n1-c1ccc(C)cc1	rRNA inh HTS -46
COC(=O)Cc1nnn2c1[C@@H](C)[C@@H](c1ccccc1Br)O[C@@H](C)C2	none (no result: PglD inh, RAD54 branch)
CC(C=NN=C1C(=O)Nc2ccccc21)=Cc1ccccc1	none (no result: PglD inh, RAD54 branch)
Cc1ccc(-c2nnc(NC(=O)c3ccco3)o2)c(C)c1	rRNA inh HTS -24.5
c1ccc(-n2c(SCc3nc(-c4cccs4)no3)nnc2-c2ccco2)cc1	rRNA inh HTS -22.2 (no result: Xi reactivation, E-selectin induc, PglD inh, RAD54 branch)
CN(C)CC(=O)N1CCCCN2[C@@H](CO)[C@@H](c3ccc(/C=C/c4ccccc4)cc3)[C@@H]2C1	RAD52 anneal inh 70.5
CN(C)C(=O)C[C@H]1CC[C@H](NC(=O)C2CC2)[C@H](CO)O1	none
CN(C)CCCN1c2ccccc2Sc2ccc3ccccc3c21	none (no result: PglD inh, RAD54 branch)
NNC(=O)c1[nH]c2ccc(Cl)cc2c1-c1ccccc1	none (no result: E-selectin induc, PglD inh, RAD54 branch)
CC(=O)c1ccc(NC(=O)c2cc(Cl)sc2Cl)cc1	rRNA inh HTS -30.4 (no result: PglD inh, RAD54 branch)
C[C@@H]1CN([C@H](C)CO)C(=O)c2cc(NS(=O)(=O)c3cccs3)ccc2O[C@@H](C)CCCCO[C@H]1CN(C)Cc1ccc2c(c1)OCO2	none (no result: RAD52 anneal inh)
CCCC#Cc1ccc([C@@H]2[C@@H](CO)N(C(=O)C3CC3)[C@H]2C#N)cc1	none
CC(NS(=O)(=O)OCC(Cl)(Cl)Cl)c1ccc(Br)cc1 (stereo unspecified)	rRNA inh HTS -23.2
O=C(Nc1ccc(F)cc1F)Nc1sccc1-c1nc2ccccc2s1	rRNA inh HTS -21.6 (no result: PglD inh, RAD54 branch)
CN(CC(=O)Nc1ccc(Br)cc1)Cc1ccccc1	E-selectin induc 97
CC(=O)c1c(COC(=O)c2ccccc2Cl)nc2ccccc2[n+]1[O-]	Xi reactivation inconclusive, rRNA inh HTS -35
NNC(=O)c1[nH]c2ccc(Br)cc2c1-c1ccccc1	rRNA inh HTS -26 (no result: PglD inh, RAD54 branch)
C[C@@H]1CN([C@@H](C)CO)S(=O)(=O)c2ccc(C#Cc3cccc(F)c3)cc2O[C@H]1CN(C)C	RAD52 anneal inh 50.6
